The values that follow come from paper PMC5652008 (EBioMedicine, 2017).

In assay [1] the target is T1, BACE1 (Homo sapiens, UniProt P56817). The experiment in a line: Cell-based Aβ lowering IC50 assay. In a few lines: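 Test compounds, free or Brain Shuttle-coupled, added in serial dilutions to HEK293 cells stably expressing wild-type human APP695, grown in Iscove's medium with 10% FBS to ~80% confluency. Construct dilution buffers served as control. Overnight at 37 °C, 5% CO2. Supernatant Aβ40 read by AlphaLISA: acceptor beads 1 h, then streptavidin donor beads 30 min, both at RT; emission at 615 nm. Compared with vehicle-treated cells; mean ± SEM.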

For assay [2], the target named is T1, BACE1. The experiment in a line: SPR binding assay on immobilized BACE1. The method, boiled down:
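SPR at 18 °C in the immobilization buffer. Peptide titrations used 2-fold dilution steps, run either as single-cycle kinetics (5 concentrations) or multi-cycle kinetics (10 concentrations). Two protein surfaces and an activated/deactivated CM5 reference surface were measured in parallel on one sensor.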
(SPR reads the build-up and loss of mass on a sensor chip optically.)

A further assay deals with T2, BACE2 (Homo sapiens, UniProt Q9Y5Z0).
T2 sequence (Q9Y5Z0 20-465): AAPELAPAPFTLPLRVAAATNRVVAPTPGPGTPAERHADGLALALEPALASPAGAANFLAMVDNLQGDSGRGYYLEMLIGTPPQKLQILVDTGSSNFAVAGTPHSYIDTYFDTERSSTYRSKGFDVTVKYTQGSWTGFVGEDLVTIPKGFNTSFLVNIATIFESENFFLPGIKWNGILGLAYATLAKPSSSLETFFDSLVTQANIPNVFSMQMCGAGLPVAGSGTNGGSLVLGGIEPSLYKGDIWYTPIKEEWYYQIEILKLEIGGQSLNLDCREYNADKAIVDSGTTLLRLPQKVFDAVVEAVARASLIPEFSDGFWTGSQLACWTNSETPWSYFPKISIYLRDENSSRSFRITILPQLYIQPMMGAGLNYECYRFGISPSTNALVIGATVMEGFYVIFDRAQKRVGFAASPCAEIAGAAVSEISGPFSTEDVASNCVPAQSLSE
The experiment in a line: SPR binding assay on immobilized BACE2. The following applies: BACE2 surface, 18 °C, pH 4.5. In a few lines:
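Binding was run at 18 °C in the same buffer, either single-cycle (5 concentrations) or multi-cycle (10 concentrations), twofold dilutions, against an activated/deactivated reference surface.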

The subject of the next assay is plasma Aβ. The experiment in a line: Plasma Aβ40 after single i.v. dose in mice. Format: in vivo, C57BL/6 J mice. The following applies: 5 h post dose. In a few lines: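 Nine-week-old female mice received one i.v. injection of test compound at 0.003–3 mg/kg, with the buffer alone as vehicle control; three animals per group. Under anaesthesia, blood was collected into EDTA tubes, spun 8 min at 1600 × g, and plasma diluted 1:10 in 0.2% diethanolamine before solid-phase extraction.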

The test system of assay [3] is Aβ production in human stem-cell derived neurons. Nature of the assay: Human neural stem cell-based Aβ40 inhibition assay. The note with it: 48 h incubation. The method, boiled down: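 Neurons differentiated from SB-AD3 human iPSCs (healthy adult donor fibroblasts) via embryoid bodies and dual SMAD inhibition. Doses 0.128–10,000 nM (three independent differentiations) or 0.001024–80 nM (one differentiation), two technical replicates per dose. Vehicle was histidine/NaCl/1.3 mM hydroxypropyl-β-cyclodextrin for peptides and DMSO for small molecules. Aβ40 read by AlphaLISA at 615 nm, compared with vehicle-treated cells; means ± SEM.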

Assay [4] has as its target Beta-secretase 1 (BACE1), C-terminal His-tagged full length. The experiment in a line: SPR.
Assay [5] has as its target T3, N-terminal T7-tagged BACE2 (amino acids 20-465) (UniProt Q9Y5Z0 20-465).
T3 sequence: T2 sequence (Q9Y5Z0 20-465)
Nature of the assay: SPR.

Assay [6] addresses BACE1 ectodomain mutant protein (A14-T454, K307A) (UniProt P56817 14-454, K307A). The experiment in a line: crystal structure.

Square brackets hold non-standard residues; d marks the D form. Peptide text beside a SMILES is read from it. * marks the point of attachment. Sta = CC(C)C[C@H](N)[C@@H](O)CC(=O)O; Palmitoyl = CCCCCCCCCCCCCCCC(=O)* Bounds are passed on as bounds.

T1 sequence (P56817 46-501): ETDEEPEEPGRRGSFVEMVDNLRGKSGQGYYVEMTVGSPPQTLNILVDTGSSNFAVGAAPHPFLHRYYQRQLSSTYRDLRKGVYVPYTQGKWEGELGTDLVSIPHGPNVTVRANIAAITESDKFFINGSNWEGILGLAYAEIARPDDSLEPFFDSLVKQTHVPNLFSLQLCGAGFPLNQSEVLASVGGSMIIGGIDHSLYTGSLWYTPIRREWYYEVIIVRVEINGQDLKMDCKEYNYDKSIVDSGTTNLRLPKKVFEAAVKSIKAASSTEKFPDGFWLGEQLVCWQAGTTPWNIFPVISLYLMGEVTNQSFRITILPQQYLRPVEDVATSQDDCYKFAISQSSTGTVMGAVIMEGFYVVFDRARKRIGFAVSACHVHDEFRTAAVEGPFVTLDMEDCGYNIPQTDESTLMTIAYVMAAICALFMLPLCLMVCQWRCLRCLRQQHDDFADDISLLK
Chain of BACE1 ectodomain mutant protein (A14-T454, K307A) (P56817 14-454 K307A): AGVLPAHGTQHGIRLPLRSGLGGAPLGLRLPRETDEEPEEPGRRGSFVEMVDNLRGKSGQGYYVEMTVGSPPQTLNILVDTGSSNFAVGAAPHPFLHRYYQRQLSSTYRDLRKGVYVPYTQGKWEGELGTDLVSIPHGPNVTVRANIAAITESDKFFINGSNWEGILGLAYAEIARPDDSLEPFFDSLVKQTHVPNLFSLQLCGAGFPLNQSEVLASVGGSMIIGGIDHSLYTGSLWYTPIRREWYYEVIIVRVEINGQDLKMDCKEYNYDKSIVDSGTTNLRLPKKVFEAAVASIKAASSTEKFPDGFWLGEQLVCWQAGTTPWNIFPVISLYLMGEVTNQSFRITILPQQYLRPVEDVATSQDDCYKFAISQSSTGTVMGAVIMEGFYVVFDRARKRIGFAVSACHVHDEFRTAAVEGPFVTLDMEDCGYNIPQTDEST

`CC(C)C[C@H](NC(=O)[C@H](CC(N)=O)NC(=O)[C@@H](NC(=O)[C@@H](N)CCC(=O)O)C(C)C)[C@@H](O)CC(=O)N[C@H](C(=O)N[C@@H](C)C(=O)N[C@@H](CCC(=O)O)C(=O)N1CCC[C@@H]1C(N)=O)C(C)C` [Pep#1, Glu-Val-Asn-Sta-Val-Ala-Glu-DPro-NH2] (H-EVN[Sta]VAE[dP]-NH2; N-terminus assumed) showed an IC50 against BACE1 [1] above 40 µM. For the same molecule, the kon on BACE1 [2] (BACE1 surface, 18 °C, pH 4.5) is 2.5–4.0·10^3 1/Ms; on BACE2 it was 2.7–3.1·10^3 1/Ms. The “Selectivity for BACE1” value at BACE1 [2] (ratio KD(BACE2)/KD(BACE1)) is above 280.

As for `CCCCCCCCCCCCCCCC(=O)NCCCC[C@H](NC(=O)[C@H]1CCCN1C(=O)[C@H](CCC(=O)O)NC(=O)[C@H](C)NC(=O)[C@@H](NC(=O)C[C@H](O)[C@H](CC(C)C)NC(=O)[C@H](CC(N)=O)NC(=O)[C@@H](NC(=O)[C@H](CCC(=O)O)NC(=O)CNC(=O)[C@@H](CCCCN)NC(=O)CNC(=O)[C@H](CC(C)C)NC(=O)[C@@H]1CCCN1C(=O)[C@@H](NC(=O)[C@H](Cc1ccccc1)NC(=O)[C@H](CCCCN)NC(=O)[C@@H]1CCCN1C(=O)[C@H](Cc1ccc(O)cc1)NC(=O)CNC(=O)CNC(=O)CN)[C@@H](C)CC)C(C)C)C(C)C)C(N)=O` [Pep#15, Gly-Gly-Gly-Tyr-Pro-Lys-Phe-Ile-Pro-Leu-Gly-DLys-Gly-Glu-Val-Asn-Sta-Val-Ala-Glu-DPro-Lys(Palmitoyl)-NH2] (H-GGGYPKFIPLG[dK]GEVN[Sta]VAE[dP]K(Palmitoyl)-NH2; N-terminus assumed), the “Aβ40 production inhibition in HEK293 APP cells” value on BACE1 [1] (16 h / overnight incubation) is “blocked production of Aβ40”. In the assay with plasma Aβ (0.003-3 mg/kg i.v., uncoupled peptides), the “Plasma Aβ40 inhibition” value was “Dose-dependent inhibition”. The “Plasma Aβ level reduction” value with plasma Aβ (3 mg/kg i.v., uncoupled peptide) is 50%. In addition, in assay [3], the “Aβ production inhibition in human stem-cell derived neurons” value is recorded as “able to reduce the Aβ production”.

For Ac-YPYFLPISAK-NH2 [Pep#6], the figures for the equilibrium dissociation constant (Kd) in assay [4] and in assay [5] were 25 µM and 66 µM, respectively.

Consider Ac-ALYPYFLPISAK-NH2 [Pep#6a], for which the binding result in assay [6] was “binds”.

The term IC50 denotes the concentration at which inhibition is half-maximal. Lower therefore signals inhibition by little substance. As usually defined, the Kd is the constant that tells how readily two partners part at equilibrium. Higher therefore signals weaker binding.
